# CXCR6 inh = inhibitors of human CXCR6 receptor | actives 0.36% (n = 360,000) | inhibition, % at 20 µM | AID 602244 | CHO-K1 PathHunter CXCR6 beta-arrestin, luminescence | O00574; in the data active = inhibition above about 34%, passing the limit was not always enough;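 note: antagonist mode with CXCL16 agonist at 10 nM final; 0% = 10 nM CXCL16 with DMSO and 100% = unstimulated wells without agonist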
# CCR6 antag = antagonists of human CCR6 receptor | AID 493098 | inhibition, % at 20 µM | P51684 | actives 0.49% (n = 340,000) | CHO-K1 CCR6 PathHunter beta-arrestin, luminescence, CCL20-stimulated;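 active = compounds whose inhibition of the agonist-driven luminescence signal at 20 µM reaches about 50%, limit read from the data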;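 note: cells stimulated with CCL20 at 14 nM final; plate controls were DMSO with CCL20 for no effect and DMSO without agonist for full effect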
# m5-HT2A agonist = activates the mouse 5-HT2A serotonin receptor; AID 624169; actives 0.66% (n = 360,000); activation, % at 7.6 µM; CHO-K1 mHTR2A beta-arrestin complementation, luminescence; percent of 30 µM serotonin response;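 active = activation above a run cutoff, the mean activation of all tested compounds plus 3 SD, cut at about 14% in these data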;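 note: 0% = plate median of compound wells and 100% = 30 µM serotonin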
# EBI2 antag = antagonists of human EBI2 receptor. P32249. EBI2 beta-arrestin recruitment, luminescence, 7a,25-OHC stimulated. inhibition, % at 5 µM. actives 0.81% (n = 360,000); in the data active = inhibition above about 38%;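 note: enzyme fragment complementation signal reports receptor beta-arrestin coupling in cells; 0% = agonist plus DMSO wells and 100% = wells without agonist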
# APJ agonist = activates the human apelin receptor APJ; actives 0.11% (n = 330,000); CHO-K1 APJ PathHunter beta-arrestin, luminescence; 0% DMSO wells, 100% apelin; activation, % at 20 µM;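 active = activation more than six SD over the plate average, tested at 20 µM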;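 note: 0% = DMSO alone and 100% = apelin-13 at 10 nM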
# Target sequence (P35414 whole entry, looked up): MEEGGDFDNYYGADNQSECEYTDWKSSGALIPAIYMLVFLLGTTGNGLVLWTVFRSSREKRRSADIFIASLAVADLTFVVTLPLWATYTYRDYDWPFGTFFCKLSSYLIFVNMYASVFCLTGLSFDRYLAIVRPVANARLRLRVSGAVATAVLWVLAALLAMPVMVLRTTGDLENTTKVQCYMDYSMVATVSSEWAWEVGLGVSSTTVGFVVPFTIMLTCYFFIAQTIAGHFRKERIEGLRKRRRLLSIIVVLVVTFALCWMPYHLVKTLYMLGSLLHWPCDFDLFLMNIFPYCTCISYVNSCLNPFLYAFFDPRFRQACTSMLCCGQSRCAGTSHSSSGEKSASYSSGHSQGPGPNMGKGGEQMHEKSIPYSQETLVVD
#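 system = engineered CHO-K1 APJ arrestin reporter cells | input = 1000 cells per well | timing = overnight seeding, 90 min compound at 25 °C, 1 h detection | measured by = enzyme-fragment complementation luminescence | read-out = beta-arrestin recruitment to APJ as agonist activity, luminescent signal | control set = negative DMSO alone, positive Apelin-13 at 10 nM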
# APJ antagonist = APJ receptor antagonism; P35414; CHO-K1 APJ beta-arrestin complementation, luminescence; inhibition, % at 20 µM; actives 0.32% (n = 330,000); AID 2521;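 active = inhibition above about 40% at 20 µM, limit read from the data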;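 note: cells challenged with 10 nM apelin-13 agonist together with compound; plate controls were apelin-13 plus DMSO wells for no effect and DMSO wells lacking apelin-13 for full effect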
# APJ antag confirm = confirmation of human APJ apelin receptor antagonists; actives 66% (n = 950); APJ beta-arrestin recruitment, luminescence, antagonist mode; inhibition, % at 20 µM; shares compounds with APJ antagonist; AID 2766; in the data active = inhibition above about 50%
# * hit, by the source's call; · = no result given. Most compounds without a hit are left out; they make up all but 2.2% or so of the library.
SMILES,CXCR6 inh,CCR6 antag,m5-HT2A agonist,EBI2 antag,APJ agonist,APJ antagonist,APJ antag confirm
C/C(=N\NC(=O)C1COc2ccccc2O1)c1ccc(C)o1 (centres undefined),14.6,18.9,-2.5,0.7,-6.6,-1.1,·
C(#Cc1ccccc1)CN1CCN(c2ccccn2)CC1,-8.1,4.7,1.8,10.9,-3.8,11.4,·
Cc1ccc(S(=O)(=O)N2C3CC(c4ccccc4)N(S(=O)(=O)c4ccccc4Cl)CC3C(=O)C[C@H]2c2ccccc2)cc1 (some centres undefined),·,·,-3.1,9.8,·,·,·
CCOc1ccc(CCNC(=O)CS(=O)(=O)Cc2nc(-c3ccc(OC)cc3)oc2C)cc1,8.8,-7.6,3.0,9.0,-6.0,-13.0,·
CCc1nc2ccc(C(=O)NCc3ccc(OC)cc3)cn2c1N(C)C(=O)Cc1ccccc1,3.6,·,0.2,-7.4,·,·,·
CCOC(=O)C1CCN(C2CCN(C(=O)c3oc4c(F)cccc4c3C)CC2)CC1,-2.7,-0.1,-3.0,32.9,0.1,2.3,·
COc1cc(NC(=O)c2ccc(-c3ccc(F)c(F)c3)c3ccoc23)cc(OC)c1OC,-3.1,·,-6.8,8.7,·,·,·
CCOC(=O)c1c(C)nc2sc(C(=O)Nc3ccc(C(C)=O)cc3)c(N)c2c1-c1ccc(OC)cc1,-0.2,4.4,3.5,7.2,-9.6,51.1*,17.4
Cc1ccc(C(=O)Sc2cccccc2=O)cc1,83.5*,92.2*,-13.2,66.8*,-8.6,85.1*,102.0*
COc1ccc(NS(=O)(=O)c2ccc3ccccc3c2)c2ncccc12,19.7,32.2,4.0,24.3,-11.8,66.1*,51.9*
Cc1ccc2cccc(NS(=O)(=O)c3ccccc3)c2n1,·,39.2,·,·,-19.5,63.2*,57.1*
Cc1cccc2c1NC(=O)C2=Nc1ccc(Cl)cc1,32.2,75.9*,-2.9,9.2,-13.8,63.0*,93.9*
CC(NC(=O)COc1ccccc1)C(=O)OCC(=O)c1cc2ccccc2o1 (centres undefined),43.7*,88.8*,-8.9,12.6,-20.0,55.1*,116.2*
O=S(=O)(O)c1cc(O)c2c(O)c(N=Nc3cc(Cl)ccc3O)c(S(=O)(=O)O)cc2c1,38.9,60.1*,-14.1,8.5,-7.1,40.2*,69.9*
O=S(=O)(Nc1cccc2cccnc12)c1ccccc1,68.9*,90.2*,-9.2,62.0*,-14.9,88.7*,71.6*
CN(/N=C/c1cc([N+](=O)[O-])ccc1O)c1ccccc1,48.5*,63.6*,-2.1,13.1,-8.2,41.8*,62.7*
CCOC(=O)C1(Cc2cccc(Cl)c2)CCCN(C(=O)c2ccnn2C)C1 (centres undefined),10.7,7.7,3.7,-17.8,0.4,17.5,·
O=c1c(N=Nc2ccc(O)cc2)c(-c2ccccc2)[nH]n1-c1ccc([N+](=O)[O-])cc1,37.1,52.0*,0.4,33.7,-5.7,54.1*,42.6
Cc1ccc(S(=O)(=O)N(C)c2c(C)ccc(S(=O)(=O)N3CCN(C)CC3)c2C)cc1,-0.3,25.7,-1.2,2.8,-3.9,2.0,·
COc1cc(/C=C2\SC(=O)N(c3cccc(Cl)c3)C2=O)cc([N+](=O)[O-])c1O,34.7,67.5*,2.0,17.5,-9.3,48.0*,58.5*
CCc1noc(C)c1C(=O)NC1CC(C)(C)Cc2c1cnn2-c1ccccc1 (centres undefined),7.6,·,-1.4,-2.1,-7.0,41.2*,25.2
COc1ccc(OC)c(CCNC(=O)Cc2ccc(NC3=NC4CS(=O)(=O)CC4S3)cc2)c1 (centres undefined),0.5,-1.8,-0.4,-0.5,-2.5,7.0,·
NC(=O)c1sc2nc3c(c(-c4ccc(Cl)cc4)c2c1N)CCCC3,3.5,13.7,0.3,24.7,-9.5,51.9*,18.2
O=C(O)c1cc([N+](=O)[O-])ccc1N1CCCCC1,9.1,12.9,13.9,-2.4,-3.9,1.2,·
CN1CCN(C2CN(Cc3cn(Cc4ccc(F)cc4)nn3)S(=O)(=O)C2)CC1 (centres undefined),-1.7,·,10.8,-1.2,·,·,·
CC(C)(C)NC(=O)C(c1ccc(C(F)(F)F)cc1)n1c(=O)c(-c2cc3ccccc3[nH]2)nc2ccccc21 (centres undefined),·,·,9.7,10.4,·,·,·
CCOc1ccc(C(=O)NC(=S)Nc2cccnc2)cc1[N+](=O)[O-],17.2,33.8,1.6,-10.0,-5.1,43.1*,43.2
Cc1ccccc1NC(=O)c1ccc(Nc2c([N+](=O)[O-])cc([N+](=O)[O-])c3ccccc23)cc1,41.9*,59.6*,-6.9,21.6,-4.9,57.3*,89.6*
